Bioassay records as filed in PubChem BioAssay.
Rows were chosen to be rich in hits. Some 3.7% of all compounds tested hit in one or more screens of this group.
proCasp3 act = activates human procaspase-3; P42574; recombinant procaspase-3 D3A, Ac-DEVD-pNA absorbance 405 nm; activation, % at 8.5 µM; hit rate 0.11% among 330,000;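 active = activation above the mean of all tested compounds plus 3 SD, cut at about 21% in these data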;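 also: 0% = DMSO alone and 100% = DMSO wells spiked with extra 5 µM PC-3 D3A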
Target sequence (P42574 whole entry D9A/D28A/D175A): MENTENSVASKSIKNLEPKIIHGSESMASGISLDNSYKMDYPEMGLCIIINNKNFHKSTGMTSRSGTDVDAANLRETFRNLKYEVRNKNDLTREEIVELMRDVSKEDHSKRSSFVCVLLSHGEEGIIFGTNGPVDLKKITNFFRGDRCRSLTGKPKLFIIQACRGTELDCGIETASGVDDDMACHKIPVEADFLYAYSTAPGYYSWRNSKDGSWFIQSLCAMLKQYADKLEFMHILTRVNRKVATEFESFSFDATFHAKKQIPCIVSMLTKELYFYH
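Evaluation: percent activation relative to control range; Material: Procaspase-3 D3A mutant, all three cleavage aspartates alanine; Compound: single dose, 8.5 µM nominal compound, 0.8% DMSO; Replication: one well per compound; Signal: absorbance at 405 nm, 0 and 120 min; Schedule: 1 h preincubation plus 2 h reaction at 25 °C.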
MPTP block = permeability transition pore inhibition; inhibition, % at 10 µM; isolated mouse mitochondria, Ca2+ swelling absorbance, 30 min; hit rate 1.4% among 360,000;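 active = inhibition of 50% or more, scaled per plate between neutral and stimulator controls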;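 also: 0% = DMSO wells given calcium and 100% = 1 mM EGTA wells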
GRIN3A LBD mod = NR3A (human) ligand-binding domain modulation. Tm shift relative to glycine control, % at 25 µM. NR3A LBD differential scanning fluorimetry, Tm shift; 0% = protein alone, 100% = glycine-bound protein. AID 1259313. hit rate 2.5% among 340,000;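 active = melting temperature shift of at least 10% of the positive control shift, at one fixed dose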
aDG glyco up = alpha-DG glycosylation activation; Pro5-aDG cells, alpha-DG glycosylation AlphaScreen (IIH6); 0% Pro5, 100% B10-LARGE cell signal; activation, % at 10 µM; hit rate 0.22% among 360,000; AID 624168;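 active = activation of at least 8% versus controls, or a plate z-score of at least 8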;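 also: Pro5 are CHO cells carrying HIG-tagged alpha-DG that lacks glycosylation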
procasp7 counter = counter-screen for procaspase-3 activators: activators of human procaspase-7; P55210; recombinant procaspase-7, Ac-DEVD-pNA absorbance 405 nm; D23A/D198A/D206A triple mutant, cannot self-cleave; scale: DMSO 0, 5 µM enzyme 100; activation, % at 8.5 µM; hit rate 0.093% among 330,000; AID 463210;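 active = percent activation above the screen-wide mean plus 3 SD, cut at about 25% in these data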
Target sequence (P55210 whole entry D23A/D198A/D206A): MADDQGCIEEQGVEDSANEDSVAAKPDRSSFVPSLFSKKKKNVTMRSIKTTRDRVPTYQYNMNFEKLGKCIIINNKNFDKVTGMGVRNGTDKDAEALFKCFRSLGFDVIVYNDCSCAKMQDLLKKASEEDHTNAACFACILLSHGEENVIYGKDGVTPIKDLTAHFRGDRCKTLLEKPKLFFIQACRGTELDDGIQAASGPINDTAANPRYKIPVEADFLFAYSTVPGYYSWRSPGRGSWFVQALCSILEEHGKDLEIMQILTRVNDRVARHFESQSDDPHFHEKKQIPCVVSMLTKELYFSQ
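signal = Epi-absorbance of released pNA at 405 nm, two timepoints | assay system = Uncleavable procaspase-7 mutant enzyme | reagent = Ac-DEVD-pNA substrate, 400 µM as added | times = 1 h enzyme–compound preincubation and 2 h substrate reaction, both 25 °C | benchmarks = low DMSO alone, high DMSO plus 5 µM PC-7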
The depositor's hits bear a star.

What do the screens show for `COc1ccccc1CNC(=O)COC(=O)CSc1ccc(C)c(C)c1`?
MPTP block: 0; GRIN3A LBD mod: -2; aDG glyco up: 0

How did CCOC(=O)c1c(-c2cccs2)csc1NC(=O)CN1CCOCC1 do in these assays?
proCasp3 act: 2; MPTP block: -1; GRIN3A LBD mod: 23*; aDG glyco up: 0; procasp7 counter: 8

How did COc1cccc(OC)c1C(=O)Nc1nc(COc2ccccc2)cs1 do in these assays?
proCasp3 act: 1; MPTP block: 2; GRIN3A LBD mod: 23*; aDG glyco up: 1; procasp7 counter: 11

Results for O=C(N/N=C/c1cc2c(cc1Br)OCO2)c1c[nH]c2ccccc12 ?
proCasp3 act: -3; MPTP block: 4; GRIN3A LBD mod: 15*; aDG glyco up: 0; procasp7 counter: 2

What do the screens show for `CCOc1ccc(NC(=O)CC2C(=O)N(C)C(=S)N2Cc2ccc3c(c2)OCO3)cc1` (stereo unspecified)?
proCasp3 act: -1; MPTP block: -5; GRIN3A LBD mod: 12*; aDG glyco up: 2; procasp7 counter: 0

How did CCOC(=O)c1c(C)c(C(=O)Nc2ccc3c(c2)OCO3)c(C)n1C do in these assays?
proCasp3 act: 6; MPTP block: 0; GRIN3A LBD mod: 0; aDG glyco up: 0; procasp7 counter: -3

What do the screens show for `CC(=O)n1cc(/C=N/NC(=O)c2ccc([N+](=O)[O-])cc2)c2ccccc21`?
proCasp3 act: -2; MPTP block: 0; GRIN3A LBD mod: 21*; aDG glyco up: 0; procasp7 counter: 1

What do the screens show for `Cc1cccc2c1-c1sc(C(=O)Nc3nccs3)cc1CO2`?
proCasp3 act: -4; MPTP block: 1; GRIN3A LBD mod: -5; aDG glyco up: 1; procasp7 counter: -3

What do the screens show for `CN(C(=O)c1cccc(NC(=O)Cc2ccc(NC(=O)C3CCN(S(=O)(=O)c4cccc([N+](=O)[O-])c4)CC3)cc2)c1)C1CCCCC1`?
MPTP block: 0; GRIN3A LBD mod: 7; aDG glyco up: 0

Results for O=C(O)c1ccc(N2N=C(c3ccccc3)CC2c2ccccc2)cc1 (stereo unspecified) ?
proCasp3 act: 4; MPTP block: 2; GRIN3A LBD mod: 4; aDG glyco up: 0; procasp7 counter: -5

What do the screens show for `O=c1[nH]c(/C=C2\C=Nc3ccccc32)c(O)n1Cc1ccccc1F`?
proCasp3 act: 4; MPTP block: 2; GRIN3A LBD mod: 10*; aDG glyco up: 2; procasp7 counter: -8

How did CCOc1cc(/C=C2\SC(=S)N(Nc3ccccc3)C2=O)ccc1O do in these assays?
proCasp3 act: -18; MPTP block: 7; GRIN3A LBD mod: 5; aDG glyco up: 0; procasp7 counter: -16

What do the screens show for `O=C(NNc1ccc([N+](=O)[O-])cc1)c1ccccc1Cl`?
proCasp3 act: 3; MPTP block: 0; GRIN3A LBD mod: -1; aDG glyco up: 2; procasp7 counter: 4

Results for COc1ccc(Nc2cc(Nc3ccccc3)ncn2)cc1 ?
proCasp3 act: 4; MPTP block: -1; GRIN3A LBD mod: 31*; aDG glyco up: 0; procasp7 counter: 17

What do the screens show for `Cc1ccc(NC(=O)c2cc3cc(OC(F)(F)F)ccc3[nH]2)cc1`?
proCasp3 act: -1; GRIN3A LBD mod: 1; procasp7 counter: -4

How did O=C(O)COc1ccccc1C=NNC(=O)c1ccccc1NS(=O)(=O)c1cccs1 do in these assays?
proCasp3 act: 6; MPTP block: 0; GRIN3A LBD mod: -7; aDG glyco up: 0; procasp7 counter: 8

How did S=C(Nc1ccccc1Cl)NC1CCN(Cc2ccccc2)CC1 do in these assays?
proCasp3 act: 1; MPTP block: 42; GRIN3A LBD mod: -5; aDG glyco up: 1; procasp7 counter: -5

What do the screens show for `O=C(Nc1nnc(Cc2ccccc2)s1)c1cccs1`?
proCasp3 act: 5; MPTP block: 1; GRIN3A LBD mod: -1; aDG glyco up: 0; procasp7 counter: -2

How did O=C(N/N=C\C=C\c1ccco1)c1cc(-c2ccc3ccccc3c2)n[nH]1 do in these assays?
proCasp3 act: 3; MPTP block: 4; GRIN3A LBD mod: 15*; aDG glyco up: 0; procasp7 counter: 3

How did Cc1ccc(Nc2nc(N)c3ccccc3n2)cc1Cl do in these assays?
proCasp3 act: 2; MPTP block: 1; GRIN3A LBD mod: 39*; aDG glyco up: 0; procasp7 counter: 4

How did O=[N+]([O-])c1ccc(N/N=C/c2cccnc2)cc1 do in these assays?
proCasp3 act: -15; MPTP block: -1; GRIN3A LBD mod: 12*; aDG glyco up: 0; procasp7 counter: -11

What do the screens show for `O=C(Nc1ccc(S(=O)(=O)N2CCOCC2)cc1)c1cccc(Br)c1`?
proCasp3 act: -1; MPTP block: 0; GRIN3A LBD mod: 31*; aDG glyco up: 0; procasp7 counter: 9

How did COc1ccc(/C=C/C(=O)OCC(=O)NCCCc2ccccc2)cc1OC do in these assays?
proCasp3 act: 13; MPTP block: 0; GRIN3A LBD mod: -2; aDG glyco up: 0; procasp7 counter: 16

Results for Cc1ccc(O)c(NC(=S)NC(=O)Cc2ccc(Cl)cc2)c1 ?
proCasp3 act: 2; MPTP block: 0; GRIN3A LBD mod: -7; aDG glyco up: 0; procasp7 counter: -5

What do the screens show for `C=CCNC(C(=O)Nc1cccc(OC)c1)c1ccccc1` (stereo unspecified)?
proCasp3 act: -2; MPTP block: -1; GRIN3A LBD mod: 15*; aDG glyco up: 0; procasp7 counter: 3

Results for Cc1ccccc1C(=O)OCC(=O)N(C)c1c(N)n(Cc2ccccc2)c(=O)[nH]c1=O ?
proCasp3 act: 10; MPTP block: 0; GRIN3A LBD mod: 2; aDG glyco up: 0; procasp7 counter: 7

What do the screens show for `Nc1nnc(SCC(=O)Nc2ccc(S(=O)(=O)N3CCOCC3)cc2)s1`?
proCasp3 act: -2; MPTP block: -2; GRIN3A LBD mod: -2; aDG glyco up: 0; procasp7 counter: 6

How did CCOc1ccc(NC(=O)NC(=O)N(C(C)C)S(C)(=O)=O)cc1 do in these assays?
proCasp3 act: 3; MPTP block: 9; GRIN3A LBD mod: 18*; aDG glyco up: 0; procasp7 counter: 8

Results for NC1=NC(=O)CC(C(=O)Nc2cccc3ccccc23)S1 (stereo unspecified) ?
proCasp3 act: 4; MPTP block: 0; GRIN3A LBD mod: 0; aDG glyco up: 0; procasp7 counter: 0

What do the screens show for `Cc1cccc(NC(=O)c2nc[nH]c2C(=O)NCCCCNC(=O)c2[nH]cnc2C(=O)Nc2cccc(C)c2)c1`?
proCasp3 act: 1; MPTP block: 0; GRIN3A LBD mod: 13*; aDG glyco up: 0; procasp7 counter: -2
